According to PMC10242637 (Saudi Pharmaceutical Journal : SPJ, 2023):

Legend:
[1] = system: T. cruzi trypomastigotes (Y strain); assay: Anti-trypomastigote assay; format: cell-based; conditions: Trypanosoma cruzi, 24 h, read-out: IC50 (µM ± SD) T.c.T
In short: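 Y-strain trypomastigotes at 1 × 10^6 cells/well in RPMI 1640 were exposed to test compound (150 to 1.1 μM, 1:2 dilutions) for 24 h at 37 °C in 5% CO2, with 0.5% v/v DMSO final. Resazurin (0.011% v/v) was then added for 24 h and absorbance read at 570 nm. IC50 came from non-linear regression against untreated parasites as 100% viability. Two independent runs, each in duplicate.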

[2] = Cytotoxicity against mammalian cells; format: cell-based; conditions: mouse, NCTC clone 929 (L929) fibroblasts
In short: (§1)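 NCTC clone 929 fibroblasts were seeded at 6 × 10^4 cells/well and exposed to test compound (200 to 1.5 μM, 1:2 dilutions) for 48 h at 37 °C in 5% CO2, with 0.5% v/v DMSO final. Viability was read by MTT at 570 nm, and CC50 was taken from sigmoid dose–response curves. SI = CC50 divided by the amastigote IC50. Two independent runs, each in duplicate.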

[3] = system: fibroblasts NCTC cells (clone 929); assay: Cytotoxicity against mammalian cells; format: cell-based; conditions: for SI (Selective Index): ratio between CC50 (NCTC) and IC50 (amastigote - TCA); for CC50: read-out: CC50 NCTC, NCTC cells (clone L929), 48 h, MTT
In short: as §1

[4] = Calculation of physicochemical properties and descriptors; conditions: 2b over the neutral analogue 2c; from calculated LogS7.4

Compound: O=C(c1ccc(Cl)cc1)N1CCN(Cc2ccccc2)CC1 [1 g, 1‐benzyl‐4‐(4‐chlorobenzoyl)piperazine]
- IC50 [1]: > 150 µM
- CC50 at 48 h [2]: > 200 µM

Compound: COc1cc(C(=O)N2CCN(Cc3ccccc3)CC2)ccc1O [1a, (4-Benzylpiperazin-1-yl)(4-hydroxy-3-methoxyphenyl)methanone]
- IC50 [1]: > 150 µM
- SI (Selective Index) [3]: >5.6
- CC50 at 48 h [2]: > 200 µM

Compound: COc1ccc(C(=O)N2CCN(Cc3ccccc3)CC2)cc1 [1b, (4-Benzylpiperazin-1-yl)(4-methoxyphenyl)methanone]
- IC50 [1]: > 150 µM
- CC50 at 48 h [2]: > 200 µM

Compound: COc1ccc(C(=O)N2CCC(Cc3ccccc3)CC2)cc1 [1c, 4-Benzyl-1-(4-methoxybenzoyl)piperidine]
- IC50 [1]: 65.3 ± 2.3 µM
- CC50 at 48 h [2]: > 200 µM

Compound: COc1cc(/C=C/C(=O)N2CCN(Cc3ccccc3)CC2)ccc1O [2a, (2E)-1-(4-benzylpiperazin-1-yl)-3-(4-hydroxy-3-methoxyphenyl)prop-2-en-1-one]
- IC50 [1]: > 150 µM
- CC50 at 48 h [2]: > 200 µM

Compound: COc1ccc(/C=C/C(=O)N2CCN(Cc3ccccc3)CC2)cc1 [2b, (2E)-1-(4-benzylpiperazin-1-yl)-3-(4-methoxyphenyl) prop-2-en-1-one]
- IC50 [1]: > 150 µM
- increase in LogS7.4 value [4]: 1.3 log unit
- SI (Selective Index) [3]: >7
- CC50 at 48 h [2]: > 200 µM

Compound: O=C(Cn1ccnc1[N+](=O)[O-])NCc1ccccc1 [BZN, Benznidazole, reference compound]
- IC50 [1]: 12.3 ± 3.3 µM
- SI (Selective Index) [3]: >40
- CC50 at 48 h [2]: > 200 µM

Compound: (2E)-1-(1-benzylpiperidin-4-yl)-3-(4-methoxyphenyl)prop-2-en-1-one [2c]
- SI (Selective Index) [3]: >11.2
- CC50 [3]: > 200 µM

Compound: (2E)-3-(3,4-dihydroxyphenyl)-1-(4-phenylpiperazin-1-yl)prop-2-en-1-one [2d]
- SI (Selective Index) [3]: 2.8
- CC50 [3]: 57.2 ± 2 µM

Compound: (2E)-3-(4-hydroxy-3-methoxyphenyl)-1-(4-phenylpiperazin-1-yl)prop-2-en-1-one
- CC50 [3]: > 200 µM

Compound: (3,4-dihydroxyphenyl)-(4-phenylpiperazin-1-yl)methanone [1d]
- SI (Selective Index) [3]: >5.7
- CC50 [3]: > 200 µM

Compound: (4-hydroxy-3-methoxyphenyl)(4-phenylpiperazin-1-yl)methanone [1e]
- CC50 [3]: > 200 µM

Compound: (4-methoxyphenyl)(4-phenylpiperazin-1-yl)methanone [1f]
- CC50 [3]: > 200 µM
